Measured values published in ChEMBL document CHEMBL1142995, “Probing the pharmacophore of ginkgolides as glycine receptor antagonists” (J Med Chem, 2007).

How the values were obtained:
Assay type in all cases: cell-based
[1] = molecular target: T1, Glycine receptor subunit alpha-2 (Homo sapiens, UniProt P23416); assay: Activity at human alpha-2GlyR expressed in HEK293 cells by FMP assay
T1 sequence (P23416 whole entry): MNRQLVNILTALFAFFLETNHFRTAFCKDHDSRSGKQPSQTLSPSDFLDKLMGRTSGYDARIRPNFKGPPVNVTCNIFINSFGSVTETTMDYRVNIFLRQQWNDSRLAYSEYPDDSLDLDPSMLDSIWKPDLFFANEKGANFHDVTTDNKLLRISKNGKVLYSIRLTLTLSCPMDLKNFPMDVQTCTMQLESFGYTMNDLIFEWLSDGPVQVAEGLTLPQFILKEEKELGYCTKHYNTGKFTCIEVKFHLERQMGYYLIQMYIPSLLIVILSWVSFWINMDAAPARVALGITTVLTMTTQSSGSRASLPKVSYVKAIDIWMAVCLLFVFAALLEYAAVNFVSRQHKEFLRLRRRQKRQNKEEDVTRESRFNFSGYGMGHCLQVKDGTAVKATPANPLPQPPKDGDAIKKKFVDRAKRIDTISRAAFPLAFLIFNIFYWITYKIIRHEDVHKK
Procedure, shortened: (§1)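 Stable HEK293 lines (α1: G418; α1β: G418 + hygromycin B; α2: hygromycin B) plated on poly-D-lysine 16-24 h. Loaded with FMP dye in HBSS/20 mM HEPES pH 7.4, antagonist present, 30 min at 37 °C. Fluorescence ex 530/em 560 nm read up to 1 min after glycine: 200 µM (α1, α1β) or 500 µM (α2). Duplicates, ≥3 experiments; IC50 from maximal responses.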

[2] = molecular target: T2, Glycine receptor subunit alpha-1 (Homo sapiens, UniProt P23415); assay: Activity at human alpha-1GlyR expressed in HEK293 cells by FMP assay; procedure, shortened: as §1
T2 sequence (P23415 whole entry): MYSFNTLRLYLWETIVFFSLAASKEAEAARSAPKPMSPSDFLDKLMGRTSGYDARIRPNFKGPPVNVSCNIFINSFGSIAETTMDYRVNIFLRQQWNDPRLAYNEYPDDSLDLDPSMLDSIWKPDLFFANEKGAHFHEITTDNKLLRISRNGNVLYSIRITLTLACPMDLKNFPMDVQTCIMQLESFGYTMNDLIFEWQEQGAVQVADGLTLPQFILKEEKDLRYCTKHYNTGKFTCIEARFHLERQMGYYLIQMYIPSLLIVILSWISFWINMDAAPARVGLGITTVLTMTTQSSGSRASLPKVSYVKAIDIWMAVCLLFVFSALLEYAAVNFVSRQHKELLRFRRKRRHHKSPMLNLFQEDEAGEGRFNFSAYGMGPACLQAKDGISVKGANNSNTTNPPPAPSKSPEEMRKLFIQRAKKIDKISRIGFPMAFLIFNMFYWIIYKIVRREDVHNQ

[3] = molecular target: T2, Glycine receptor subunit alpha-1; assay: Activity at human alpha-1-beta-GlyR expressed in HEK293 cells by FMP assay; procedure, shortened: as §1
[4] = molecular target: T2, Glycine receptor subunit alpha-1; assay: Activity at human alpha-1GlyR expressed in HEK293 cells assessed as inhibition of 300 uM glycine-induced current by whole-cell patch clamp experiment

Structure (SMILES)	IC50 [1] [µM]	IC50 [2] [µM]	IC50 [3] [µM]	IC50 [4] [µM]
C[C@@H]1C(=O)O[C@H]2[C@H](O)[C@]34C5OC(=O)[C@@]3(OC3OC(=O)[C@H](O)C34[C@H](C(C)(C)C)[C@@H]5O)[C@@]12O (stereo not given in full)	> 100	> 100	> 100	–
C[C@@H]1C(=O)O[C@H]2[C@H](O)[C@]34[C@@H]5C(=O)O[C@@]3(O[C@@H]3OC(=O)[C@H](O)[C@@]34[C@H](C(C)(C)C)[C@@H]5N=[N+]=[N-])[C@@]12O	29	17	7.4	–
C[C@@H]1C(=O)O[C@H]2C[C@@]34C5C[C@@H](C(C)(C)C)C36C(=O)C(=O)OC6O[C@]4(C(=O)O5)[C@]21O (stereo not given in full)	> 100	> 100	> 100	–
C[C@@H]1CO[C@@H]2C[C@@]34C5C[C@@H](C(C)(C)C)C36C(OC(=O)[C@@H]6O)O[C@]4(C(=O)O5)[C@@]12O (stereo not given in full)	> 100	> 100	> 100	–
C[C@@H]1C(=O)O[C@H]2[C@H](O)[C@@]34C5OC(=O)[C@@]3(OC3OC(=O)[C@H](O)C34[C@H](C(C)(C)C)[C@H]5OS(=O)(=O)C(F)(F)F)[C@@]12O (stereo not given in full)	> 100	> 100	> 100	–
C[C@@H]1C(=O)O[C@H]2[C@H](O)[C@]34C5OC(=O)[C@@]3(OC3OC(=O)[C@H](O)C34[C@H](C(C)(C)C)[C@@H]5OC(=O)Cc3ccccc3)[C@@]12O (stereo not given in full)	> 100	> 100	> 100	–
C[C@@H]1C(=O)OC2[C@@H]3OCO[C@H]4C(=O)OC5OC6(C(=O)OC7C[C@@H](C(C)(C)C)C54[C@]736)[C@]21O (stereo not given in full)	12	12	8.9	–
CC(=O)O[C@H]1C(=O)OC2O[C@@]34C(=O)OC5C[C@@H](C(C)(C)C)C21[C@@]53C[C@@H]1OC(=O)[C@H](C)[C@@H]14 (stereo not given in full)	> 100	> 100	> 100	–
CC1=C2C(=C[C@]34C5OC(=O)[C@@]23OC2OC(=O)[C@H](O)C24[C@H](C(C)(C)C)[C@H]5O)OC1=O (stereo not given in full)	> 100	> 100	> 100	–
C[C@@H]1C(=O)O[C@H]2[C@H](O)[C@]34[C@@H]5C(=O)O[C@@]3(O[C@@H]3OC(=O)[C@H](O)[C@@]34[C@H](C(C)(C)C)[C@@H]5F)[C@@]12O	4.6	7.3	3.2	–
CC1=C2[C@H](C[C@]34[C@H]5C[C@@H](C(C)(C)C)[C@]36[C@@H](OC(=O)[C@@H]6O)O[C@]24OC5=O)OC1=O [3,14-DIDEHYDROGINKGOLIDE A]	9.5	6.2	3.1	–
CC(=O)O[C@H]1C(=O)OC2O[C@@]34C(=O)OC5C[C@@H](C(C)(C)C)C21[C@@]53C[C@@H]1OC(=O)[C@@H](C)[C@@]14O (stereo not given in full) [10-ACETOXY-GINKGOLIDE B]	> 100	> 100	> 100	–
COCO[C@H]1C(=O)O[C@H]2O[C@@]34OC(=O)[C@@H]5C[C@@H](C(C)(C)C)[C@@]21[C@]53C[C@@H]1OC(=O)[C@@H](C)[C@@]14O [10-METHOXYMETHYLOXY-GINKGOLIDE A]	> 100	> 100	> 100	–
C[C@@H]1C(=O)O[C@H]2C[C@@]34[C@H]5C[C@@H](C(C)(C)C)[C@]36[C@@H](OC(=O)[C@@H]6O)O[C@@]4(C(=O)O5)[C@]21O [GINKGOLIDE A]	2.1	1.9	0.69	3.8
C[C@@H]1C(=O)O[C@H]2C[C@@]34O[C@@H]5OC(=O)[C@H](O)[C@@]56[C@H](C(C)(C)C)[C@H](O)C(OC3=O)[C@]64[C@]21O (stereo not given in full) [GINKGOLIDE J]	12	7.1	4.2	6.4
C[C@@H]1C(=O)O[C@@H]2[C@H]1[C@@]13OC4OC(=O)[C@H](O)C45[C@H](C(C)(C)C)[C@@H](O)C(OC1=O)[C@]53[C@H]2O (stereo not given in full) [GINKGOLIDE M]	1.3	0.78	0.56	0.65
C[C@@H]1C(=O)O[C@H]2[C@H](O)[C@@]34[C@H]5C[C@@H](C(C)(C)C)[C@]36[C@@H](OC(=O)[C@@H]6O)O[C@@]4(C(=O)O5)[C@@]12O [GINKOLIDE B]	3.7	2.9	2.1	1.7
